Source: ChEMBL document CHEMBL5715947 (Blood Cancer J, 2011)
Values belong to the molecule of their own block, whether it stands above or below them. Calls of active or inactive are those of the source. The calls are words filed in the database; no cut-off is given here.

Legend:
[1] = test system: MV4-11; experiment: Synergistic antiproliferative activity against human MV4-11 cells harboring FLT3-ITD mutant assessed as combination index at ED50 concentration incubated for 48 hrs in presence of JAKi-1 by CellTiter-Glo assay; assay type: functional
Summary of the method: (§1)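 Two drugs combined at a constant ratio based on each one's individual IC50. […] Cells seeded 2000–6000/well and treated the same day in triplicate for 48 h. Viability read by CellTiter-Glo. Synergy from dose-response data of the combination. Final DMSO 0.1%.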

[2] = test system: MV4-11; experiment: Synergistic antiproliferative activity against human MV4-11 cells harboring FLT3-ITD mutant assessed as combination index at ED90 concentration incubated for 48 hrs in presence of JAKi-1 by CellTiter-Glo assay; assay type: functional; summary of the method: as §1
[3] = test system: MV4-11; experiment: Down regulation of JAK2 protein expression level in human MV4-11 cells harboring FLT3-ITD mutant at 5 nM after 24 hrs by Western blot analysis; assay type: functional, cell-based
[4] = test system: Receptor-type tyrosine-protein kinase FLT3 (Homo sapiens), P36888 [UNDEFINED MUTATION]; conditions: MV4-11, dose 5.0 nM, time 24.0 hrs
[5] = Selectivity ratio of IC50 for antiproliferative activity against human linifanib-resistant MV4-11 cells harboring FLT3-ITD mutant to IC50 for antiproliferative activity against human MV4-11 cells harboring FLT3-ITD mutant; assay type: functional
Summary of the method: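 Linifanib-resistant MV4-11 (MV4-11-R) and parental MV4-11 (MV4-11-P) cells, 2000–6000 cells/well, dosed on the seeding day in triplicate for 48 h, with final DMSO 0.1%. Viability was read by CellTiter-Glo luminescence. IC50 for each line came from dose-response curves, and the ratio is the resistant-line IC50 divided by the parental IC50.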

[6] = test system: Receptor-type tyrosine-protein kinase FLT3 (Homo sapiens), P36888 [UNDEFINED MUTATION]; experiment: Inhibition of FLT3-ITD mutant in human MV4-11 cells assessed as reduction in phosphorylated FLT3 protein expression up to 1000 nM incubated for 3 hrs by Western blot analysis; assay type: cell-based
[7] = Toxicity in BALB/c nude mouse xenografted with human MV4-11 cells harboring FLT-3 ITD mutant assessed as change in body weight at 25 to 100 mg/kg, po administered daily for 21 days; assay type: organism-based; conditions: in vivo, 504 h, dose 25-100 mg/kg, time 21 day
[8] = test system: MV4-11; experiment: Down regulation of JAK2 protein expression level in human MV4-11 cells harboring FLT3-ITD mutant at 18 nM after 24 hrs by Western blot analysis; assay type: functional, cell-based

Sequence of Receptor-type tyrosine-protein kinase FLT3 (Homo sapiens), P36888 [UNDEFINED MUTATION] (P36888 whole entry, looked up, stated change not applied): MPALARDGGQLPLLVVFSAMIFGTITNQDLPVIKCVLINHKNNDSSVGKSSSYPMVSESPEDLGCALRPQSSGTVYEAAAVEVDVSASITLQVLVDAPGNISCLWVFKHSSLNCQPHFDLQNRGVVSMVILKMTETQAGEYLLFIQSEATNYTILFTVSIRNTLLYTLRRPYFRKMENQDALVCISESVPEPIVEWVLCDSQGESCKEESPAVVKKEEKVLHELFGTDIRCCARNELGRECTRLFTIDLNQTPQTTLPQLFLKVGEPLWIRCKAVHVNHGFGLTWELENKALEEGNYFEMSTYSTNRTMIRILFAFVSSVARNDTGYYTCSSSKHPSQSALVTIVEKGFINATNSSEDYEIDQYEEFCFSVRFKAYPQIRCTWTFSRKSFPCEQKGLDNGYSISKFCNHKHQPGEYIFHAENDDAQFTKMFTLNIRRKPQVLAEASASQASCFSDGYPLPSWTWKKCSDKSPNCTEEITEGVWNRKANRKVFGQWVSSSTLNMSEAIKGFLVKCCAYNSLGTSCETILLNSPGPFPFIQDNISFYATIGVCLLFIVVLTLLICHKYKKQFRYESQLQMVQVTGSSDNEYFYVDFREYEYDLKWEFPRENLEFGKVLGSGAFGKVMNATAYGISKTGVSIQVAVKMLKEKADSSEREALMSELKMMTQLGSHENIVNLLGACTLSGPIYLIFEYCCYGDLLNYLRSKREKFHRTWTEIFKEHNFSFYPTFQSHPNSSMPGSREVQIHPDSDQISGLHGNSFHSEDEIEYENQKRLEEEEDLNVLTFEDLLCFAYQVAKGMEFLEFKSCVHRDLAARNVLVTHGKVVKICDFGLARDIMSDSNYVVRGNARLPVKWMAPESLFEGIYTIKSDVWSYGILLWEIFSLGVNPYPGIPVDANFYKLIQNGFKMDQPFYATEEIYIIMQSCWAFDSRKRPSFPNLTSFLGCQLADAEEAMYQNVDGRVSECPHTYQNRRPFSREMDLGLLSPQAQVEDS

Structure (SMILES): CC(C)(C)c1nc2c3ccc(F)cc3c3c(=O)[nH]ccc3c2[nH]1
inhibition [6]: inactive

Structure (SMILES): C1=C/COCc2cc(ccc2OCCN2CCCC2)Nc2nccc(n2)-c2cccc(c2)COC/1 [PACRITINIB]
Activity [7]: Non-Toxic

Structure (SMILES): Cc1cc(Nc2cc(N3CCN(C)CC3)nc(Sc3ccc(NC(=O)C4CC4)cc3)n2)n[nH]1
Activity [8]: inactive

Second part, led by results:

inhibition [4]: Active
Structure (SMILES): Cc1ccc(F)c(NC(=O)Nc2ccc(-c3cccc4[nH]nc(N)c34)cc2)c1 [LINIFANIB]
CI [1]: 0.73
CI [2]: 0.8
Activity [3]: inactive
Ratio IC50 [5]: 127

inhibition [4]: Active
Structure (SMILES): CCN(CC)CCNC(=O)c1c(C)[nH]c(/C=C2\C(=O)Nc3ccc(F)cc32)c1C
Activity [3]: inactive
